{"source": "ChEMBL document CHEMBL1134049", "about": "“Antimitotic and cell growth inhibitory properties of combretastatin A-4-like ethers” (Bioorg Med Chem Lett, 2001)", "key": {"L1210": {"tested_on": "L1210", "assay": "Concentration required for 50% inhibition of L1210 murine leukemia cell growth in MTT assay", "type": "functional, cell-based", "conditions": "Mus musculus"}, "P388": {"tested_on": "P388", "assay": "Concentration required for 50% inhibition of P388 murine leukemia cell growth in MTT assay", "type": "functional, cell-based", "conditions": "Mus musculus"}, "K562 [1]": {"tested_on": "K562", "assay": "Concentration required for 50% inhibition of K562 human chronic myelogenous leukemia cell growth in MTT assay", "type": "functional, cell-based", "method_in_brief": "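K562 cells grown at 37 °C with compound for 5 days; growth read by MTT assay; IC50 taken as concentration giving 50% decrease in cell growth.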"}, "K562 [2]": {"tested_on": "K562", "assay": "Effect upon G2 M phase of cell cycle relative to untreated control", "type": "functional, Homo sapiens", "parameters": "unit not given here"}, "Tubulin [3]": {"target": "T1, Tubulin (Sus scrofa, UniProt P02554+P02550)", "assay": "Concentration required to cause 50% decrease in the binding of [3H]colchicine from purified porcine tubulin.", "type": "protein assay"}, "K562 [4]": {"tested_on": "K562", "assay": "Effect upon S phase of cell cycle relative to untreated control", "type": "functional, Homo sapiens", "parameters": "unit not given here"}, "K562 [5]": {"tested_on": "K562", "assay": "Effect upon G0-G1 phase of cell cycle relative to untreated control", "type": "functional, Homo sapiens", "parameters": "unit not given here"}, "Tubulin [6]": {"target": "T1, Tubulin", "assay": "Effect on tubulin binding and the concentration required to cause 50% decrease in tubulin assembly at 350 nm.", "type": "protein assay", "method_in_brief": "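Tubulin assembly followed by increase in turbidity at 350 nm; IC50 is the concentration causing 50% decrease in assembly.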"}}}
{"molecule": "COc1ccc(-c2cc(OC)c(OC)c(OC)c2)cc1O", "values": [{"measurement": "IC50", "setting": "L1210", "result": "> 50", "unit": "µM"}]}
{"molecule": "COc1ccc(CCc2cc(OC)c(OC)c(OC)c2)cc1O", "values": [{"measurement": "IC50", "setting": "P388", "result": 0.11, "unit": "µM"}]}
{"molecule": "COc1ccc(Nc2cc(OC)c(OC)c(OC)c2)cc1", "values": [{"measurement": "IC50", "setting": "K562 [1]", "result": 3, "unit": "µM"}]}
{"molecule": "COc1ccc(C(O)Cc2cc(OC)c(OC)c(OC)c2)cc1O", "note": "(centres undefined)", "values": [{"measurement": "IC50", "setting": "P388", "result": 33, "unit": "µM"}]}
{"molecule": "COc1ccc(Oc2ccc(C)c(C)c2)cc1", "values": [{"measurement": "IC50", "setting": "K562 [1]", "result": 24, "unit": "µM"}]}
{"molecule": "COc1ccc(OCc2cc(OC)c(OC)c(OC)c2)cc1O", "values": [{"measurement": "Activity", "setting": "K562 [2]", "result": 78.3}, {"measurement": "IC50", "setting": "K562 [1]", "result": 0.12, "unit": "µM"}, {"measurement": "IC50", "setting": "Tubulin [3]", "result": 226, "unit": "µM"}, {"measurement": "Activity", "setting": "K562 [4]", "result": 17.9}, {"measurement": "Activity", "setting": "K562 [5]", "result": 3.8}, {"measurement": "IC50", "setting": "Tubulin [6]", "result": 22.5, "unit": "µM"}]}
{"molecule": "COc1ccc(Nc2cc(OC)c(OC)c(OC)c2)cc1O", "values": [{"measurement": "Activity", "setting": "K562 [2]", "result": 87.2}, {"measurement": "IC50", "setting": "K562 [1]", "result": 2.6, "unit": "µM"}, {"measurement": "IC50", "setting": "Tubulin [3]", "result": 298, "unit": "µM"}, {"measurement": "Activity", "setting": "K562 [4]", "result": 9.4}, {"measurement": "Activity", "setting": "K562 [5]", "result": 3.4}, {"measurement": "IC50", "setting": "Tubulin [6]", "result": "> 100", "unit": "µM"}]}
{"molecule": "COc1ccc(OCc2cc(OC)c(OC)c(OC)c2)cc1C=O", "values": [{"measurement": "Activity", "setting": "K562 [2]", "result": 57.8}, {"measurement": "IC50", "setting": "K562 [1]", "result": 0.17, "unit": "µM"}, {"measurement": "IC50", "setting": "Tubulin [3]", "result": 4, "unit": "µM"}, {"measurement": "Activity", "setting": "K562 [4]", "result": 33.1}, {"measurement": "Activity", "setting": "K562 [5]", "result": 9.1}, {"measurement": "IC50", "setting": "Tubulin [6]", "result": 0.6, "unit": "µM"}]}
{"molecule": "COc1ccc(COc2cc(OC)c(OC)c(OC)c2)cc1OCC=O", "values": [{"measurement": "IC50", "setting": "K562 [1]", "result": 2.5, "unit": "µM"}]}
{"molecule": "COc1ccc(Oc2cc(OC)c(OC)c(OC)c2)cc1OCc1ccccc1", "values": [{"measurement": "IC50", "setting": "K562 [1]", "result": 51, "unit": "µM"}]}
{"molecule": "C=CCOc1cc(COc2cc(OC)c(OC)c(OC)c2)ccc1OC", "values": [{"measurement": "IC50", "setting": "K562 [1]", "result": 30, "unit": "µM"}]}
{"molecule": "COc1ccc(CC(O)c2cc(OC)c(OC)c(OC)c2)cc1O", "note": "(centres undefined)", "values": [{"measurement": "IC50", "setting": "P388", "result": 0.033, "unit": "µM"}]}
{"molecule": "COc1ccc(OCc2cc(OC)c(OC)c(OC)c2)cc1CO", "values": [{"measurement": "IC50", "setting": "K562 [1]", "result": 60, "unit": "µM"}]}
{"molecule": "COc1ccc([C@@H](O)[C@H](O)c2cc(OC)c(OC)c(OC)c2)cc1O", "values": [{"measurement": "IC50", "setting": "P388", "result": 19, "unit": "µM"}]}
{"molecule": "COc1ccc(COc2cc(OC)c(OC)c(OC)c2)cc1O", "values": [{"measurement": "Activity", "setting": "K562 [2]", "result": 82.5}, {"measurement": "IC50", "setting": "K562 [1]", "result": 0.02, "unit": "µM"}, {"measurement": "IC50", "setting": "Tubulin [3]", "result": 36, "unit": "µM"}, {"measurement": "Activity", "setting": "K562 [4]", "result": 14}, {"measurement": "Activity", "setting": "K562 [5]", "result": 3.5}, {"measurement": "IC50", "setting": "Tubulin [6]", "result": 6.6, "unit": "µM"}]}
{"molecule": "COc1ccc(Oc2cc(OC)c(OC)c(OC)c2)cc1O", "values": [{"measurement": "Activity", "setting": "K562 [2]", "result": 73.4}, {"measurement": "IC50", "setting": "K562 [1]", "result": 0.05, "unit": "µM"}, {"measurement": "IC50", "setting": "Tubulin [3]", "result": 36, "unit": "µM"}, {"measurement": "Activity", "setting": "K562 [4]", "result": 22.3}, {"measurement": "Activity", "setting": "K562 [5]", "result": 4.3}, {"measurement": "IC50", "setting": "Tubulin [6]", "result": 16.3, "unit": "µM"}]}
{"molecule": "COc1ccc(Oc2cc(OC)c(OC)c(OC)c2)cc1", "values": [{"measurement": "IC50", "setting": "K562 [1]", "result": 0.38, "unit": "µM"}]}
{"molecule": "COc1ccc(COc2cc(OC)c(OC)c(OC)c2)cc1OCC(O)CO", "note": "(centres undefined)", "values": [{"measurement": "IC50", "setting": "K562 [1]", "result": 90, "unit": "µM"}]}
{"molecule": "COc1ccc(C#Cc2cc(OC)c(OC)c(OC)c2)cc1O", "values": [{"measurement": "IC50", "setting": "K562 [1]", "result": 21, "unit": "µM"}]}
{"molecule": "COc1ccc([C@H](O)[C@@H](O)c2cc(OC)c(OC)c(OC)c2)cc1O", "values": [{"measurement": "IC50", "setting": "P388", "result": 2, "unit": "µM"}]}
{"molecule": "COc1ccc(Nc2cc(OC)c(OC)c(OC)c2)cc1OCc1ccccc1", "values": [{"measurement": "IC50", "setting": "K562 [1]", "result": 15, "unit": "µM"}]}
{"molecule": "COc1ccc(/C=C\\c2cc(OC)c(OC)c(OC)c2)cc1O", "note": "[COMBRETASTATIN A4]", "values": [{"measurement": "IC50", "setting": "P388", "result": 0.16, "unit": "µM"}]}
{"molecule": "COc1ccc(/C=C/c2cc(OC)c(OC)c(OC)c2)cc1O", "note": "[E-COMBRETASTATIN A-4]", "values": [{"measurement": "IC50", "setting": "P388", "result": 0.0026, "unit": "µM"}]}
{"molecule": "COc1ccc(C(=O)c2cc(OC)c(OC)c(OC)c2)cc1O", "note": "[PHENSTATIN]", "values": [{"measurement": "IC50", "setting": "P388", "result": 0.01, "unit": "µM"}]}
